HSF1 inhib = HSF1 inhibition. hit rate 0.77% among 300,000. activity change, negative = inhibition, % at 7.5 µM (by protocol). NIH3T3-HGL HSE-luciferase, MG132-induced, luminescence 8 h; hits give low values;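 active means more than half of replicate wells show activity change below -50%, luminescence cut by over half; inconclusive means some wells, but at most half, below -50%; inactive means no replicate well below -50%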;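 further: luciferase reports HSF-1 transcriptional activity via heat shock element; 0% = median of DMSO wells and -100% = zero luminescence signal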
Hsp70 act = switches on Hsp70 transcription; HeLa Hsp70 promoter luciferase reporter, luminescence; scaled: vehicle 0, proteasome-inhibitor control 100%; activation, % at 10 µM; hit rate 0.04% among 200,000; AID 1203;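 active means activation above the mean across all tested compounds plus 3 SD, cutoff set per campaign, cut at about 5.5% in these data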;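 further: 100% = MG132 at 30 µM as the positive control and 0% = DMSO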
HSF1 activator = increases HSF-1 driven luciferase reporter signal | NIH3T3-HGL HSF-1 luciferase reporter, MG132, 8 h; 100% = twice DMSO control signal | activation, % at 9 µM | hit rate 1.7% among 300,000;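 active means mean replicate activation of at least 50% with a set share of replicates each reaching 50%; inconclusive means only one of those two conditions met; inactive means mean below 50% and too few replicates reaching it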;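 further: 0% = median of the neutral control wells and 100% = twice that signal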
T cruzi inh = T. cruzi replication inhibition. T. cruzi beta-gal in NIH3T3, luminescence, 90 h. inhibition, % (test concentration not listed). hit rate 1.4% among 300,000. AID 1885;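 active means mean inhibition across valid replicates above about 55%, limit read from the data; inconclusive means mean below that limit but half or more replicates reach it; inactive means mean below it, under half of replicates reach it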;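 further: signal also drops with host cell toxicity which is not excluded here; 0% = plate median of DMSO wells and 100% = zero luminescence signal; higher percent means less beta-gal luminescence so fewer parasites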
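Incubation – ≥90 h infection period, 3 h prior cell attachment · System – NIH/3T3 fibroblasts plus reporter T. cruzi · Doses – compound pinned at 50 nL/well, DMSO · Read-out basis – percent inhibition of parasite-derived β-gal signal · Signal – luminescent β-galactosidase signal after 60 min lysis · Also added – 5000 T. cruzi trypomastigotes/well · Medium – Low-serum DMEM with 2% FBS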
L major viab = Leishmania major promastigote growth inhibition; Leishmania major promastigotes, resazurin fluorescence viability; hit rate 9% among 200,000; inhibition, % at 10 µM; in the data active means inhibition above about 50%;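 further: promastigotes grown with compound for 44 hours at 28 °C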
An asterisk follows results filed as active; ? = inconclusive; / = no result given. This excerpt belongs to a sample that is enriched for hits.

SMILES	HSF1 inhib	Hsp70 act	HSF1 activator	T cruzi inh	L major viab
Cc1c(Cl)ccc(S(=O)(=O)NCCCn2ccnc2)c1Cl	-5	/	-5	-14	/
O=C(Nc1ccccc1)C(c1ccccc1)c1ccccc1	-2	/	13	4	/
CCCCNC(=O)C1CCN(S(=O)(=O)N2CCOCC2)CC1	-2	0	0	3	-2
COc1ccc(S(=O)(=O)N2CCN(C3CCCCCCC3)CC2)cc1	1	0	-10	3	73*
CCN(CC)S(=O)(=O)c1ccc(NC(=O)CCNC(=O)c2ccco2)cc1	-1	/	-5	-9	/
Cc1cccc(C(=O)NC(C(=O)Nc2ccccc2N2CCOCC2)C(C)C)c1 (stereo not given)	3	0	4	0	4
Cc1cc(C)nc(-n2nc(C)cc2NC(=O)CN2CCCC(C)C2)n1 (stereo not given)	-6	0	-11	-1	15
O=[N+]([O-])c1ccccc1Sc1nccn1Cc1ccccc1	-2	0	2	1	20
CCOCCCn1c(SCC(=O)/C(C#N)=C(\C)N)nc2ccccc2c1=O	-2	0	-27	-4	23
Cc1cnc(C(=O)Nc2ccccc2F)cn1	1	0	10	-22	-4
COc1ccc(S(=O)(=O)N2CCOCC2)cc1NC(=O)COC(=O)C1COc2ccccc2O1 (stereo not given)	-10	-1	-6	1	66*
CCc1nnc(NC(=O)c2nc(S(=O)(=O)Cc3ccccc3)ncc2Cl)s1	-18	/	-36	-9	/
CC(C)c1ccc(S(=O)(=O)c2cn(Cc3ccc(F)cc3)c3cc4c(cc3c2=O)OCO4)cc1	-16	0	-31	19	98*
COc1ccc2nc(NC(=O)CN3C(=O)NC4(CCCCC4)C3=O)sc2c1	-10	/	-6	-25	/
CN1CCCN(Cc2nc(-c3cccc(C(F)(F)F)c3)no2)CC1	1	0	2	-1	99*
O=C(Nc1ccccc1N1CCN(c2ccc(F)cc2)CC1)C12CC3CC(CC(C3)C1)C2	6	0	6	34	100*
COc1cc(C(C(=O)NC2CCCCC2)N(C(=O)Cc2c[nH]c3ccccc23)c2ccc(C)cc2)cc(OC)c1OC (stereo not given)	2	0	5	34	90*
O=C(CSc1nnc(CNC(=O)c2cccs2)o1)Nc1ccc(Cl)cc1	-3	/	3	5	/
CC1CCCCC1NC(=S)NC(=O)c1sc2ccccc2c1Cl (stereo not given)	7	0	15	-1	2
COc1ccc(N/N=C(/N=Nc2nc(C)cc(=O)[nH]2)c2ccccc2)cc1	0	0	5	44	100*
Cc1ccc2nc(NC(=O)CSc3nc(=O)n(CCN(C)C)c4c3CCCC4)sc2c1	-5	/	-4	-1	/
COc1ccc(-c2cnnc(N/N=C/c3ccc(C)o3)n2)cc1	5	0	20	-4	0
Cc1ccc(C2=Nc3ccccc3SC(c3cccc([N+](=O)[O-])c3)C2)cc1 (stereo not given)	38	/	67*	5	/
FC(F)(F)c1cccc(Cc2noc(CN3CCC(c4ccncc4)CC3)n2)c1	5	0	1	47	98*
CC(C)[C@H](NC(=O)c1ccco1)C(=O)N(C)Cc1c(F)cccc1Cl	0	/	3	12	/
SMILES	HSF1 inhib	Hsp70 act	HSF1 activator	T cruzi inh	L major viab
Cc1nn(CC(=O)Nc2cccc(S(N)(=O)=O)c2)c(C)c1[N+](=O)[O-]	-8	0	-29	-5	63*
Cc1nn(Cc2ccc(Cl)c(Cl)c2)c(C)c1NC(=O)c1cc(-c2ccc3c(c2)OCO3)on1	4	0	-3	?	77*
COc1ccc(C(=O)CSc2nc(C)cc(=O)[nH]2)cc1	0	0	2	6	-11
N#CC1(NC(=O)Cn2ncc(Cl)c(Cl)c2=O)CCCCC1	17	/	29	63*	/
Cc1ccc(OCC(=O)N/N=C/c2ccc([N+](=O)[O-])o2)cc1	16	1	22	66*	100*
COc1ccc(-c2ccc(/C=N/NC(=O)c3cccnc3)o2)c([N+](=O)[O-])c1	3	0	3	8	75*
COc1ccccc1CN(Cc1cc2cc(C)ccc2[nH]c1=O)Cc1nnnn1Cc1ccco1	8	0	-7	29	61*
CC1CCCN(C(C(=O)NC2CCCCC2)c2cc3c(cc2[N+](=O)[O-])OCO3)C1 (stereo not given)	-3	-1	16	-1	95*
O=C(NCCN1CCOCC1)c1ccc2c(c1)N(Cc1ccccc1)C(=O)CS2	-2	0	-1	-3	1
CCOc1ccccc1NC(=O)N1CCCC(c2nc(-c3ccc(C)o3)no2)C1 (stereo not given)	3	0	4	28	13
Brc1ccc(-c2csc(N3CCCCCC3)n2)cc1	1	/	5	-33	/
C=C1SC(=Nc2ccccc2Cl)N(C(=O)c2sc3ccccc3c2Cl)C1(C)C	6	/	57*	-1	/
COc1ccc(CN2CCN(c3ccccc3OC)CC2)c(OC)c1	1	/	33	6	/
O=C(CC(O)(c1ccccc1)C(F)(F)C(F)F)c1cccs1 (stereo not given)	/	0	/	-4	9
COc1ccc(-c2n[nH]c(C)c2-c2cnn(-c3ccccc3)c2)c(O)c1C	-3	0	26	1	67*
Clc1ccc(OCCN2CCOCC2)cc1	-5	/	-22	-3	/
C(=N\Nc1ccccn1)/c1ccc2c(c1)OCCO2	27	0	61*	7	15
Cc1ccc(NC(=S)N(CCCN2CCCC2)Cc2cccn2Cc2ccc(Cl)cc2)cc1Cl	15	0	11	43	100*
COc1ccc(O)c(C(=O)c2coc(=N)c(C(=O)Nc3ccc(SC(F)F)cc3)c2)c1	-6	0	0	0	83*
CC(C)OC(=O)CC(=O)CSc1nc2c(c(-c3cccs3)c1C#N)CCC2	7	0	8	8	-2
O=C(CNC(=O)c1ccc(F)cc1)N/N=C/c1cc(Br)ccc1OC(=O)/C=C/c1ccco1	7	/	13	34	/
CCOC(=O)C1CCCN(C(=O)c2cnn3c(C(F)F)cc(-c4ccc(C)cc4)nc23)C1 (stereo not given)	-1	0	9	39	98*
O=S(=O)(c1ccc2ccccc2c1)N1CCN(C2CCN(Cc3ccccc3)CC2)CC1	-2	0	4	45	97*
COc1ccc(-c2nc(-c3ccccn3)ncc2S(C)(=O)=O)cc1	-5	0	-4	-10	-6
Cc1cccc2sc(NC(=O)c3ccc(OCC4CCCO4)cc3)nc12 (stereo not given)	22	0	26	33	-2
CCN(CC(=O)NC(C)C)C(=O)c1ccc(Cl)cc1	0	0	12	-20	-6
Cc1nc(NC(=O)CN2CCOCC2)sc1-c1ccccc1	23	0	33	4	51*
CCN1CCN(CC(=O)Nc2ccc(Cl)c(S(=O)(=O)N(C)C)c2)CC1	-3	0	-3	2	-2
Cc1cccc(NC(=S)N2CCCCC2)c1	12	0	22	-22	-4
O=C(CNC(=O)C1CCCCC1)OCC(=O)c1ccc(Cl)s1	-4	0	-22	-16	-9

Compound activity from PubChem.
